Measurements published in ChEMBL document CHEMBL1135734, “Side-chain lactam-bridge conformational constraints differentiate the activities of salmon and human calcitonins and reveal a new design concept for potent calcitonin analogues” (J Med Chem, 2002).

Assays:
[1] = target: T1, Calcitonin receptor (Rattus norvegicus) (UniProt P32214); assay: Affinity for calcitonin receptor of rat brain relative to [125I]-salmon calcitonin
T1 sequence (whole entry): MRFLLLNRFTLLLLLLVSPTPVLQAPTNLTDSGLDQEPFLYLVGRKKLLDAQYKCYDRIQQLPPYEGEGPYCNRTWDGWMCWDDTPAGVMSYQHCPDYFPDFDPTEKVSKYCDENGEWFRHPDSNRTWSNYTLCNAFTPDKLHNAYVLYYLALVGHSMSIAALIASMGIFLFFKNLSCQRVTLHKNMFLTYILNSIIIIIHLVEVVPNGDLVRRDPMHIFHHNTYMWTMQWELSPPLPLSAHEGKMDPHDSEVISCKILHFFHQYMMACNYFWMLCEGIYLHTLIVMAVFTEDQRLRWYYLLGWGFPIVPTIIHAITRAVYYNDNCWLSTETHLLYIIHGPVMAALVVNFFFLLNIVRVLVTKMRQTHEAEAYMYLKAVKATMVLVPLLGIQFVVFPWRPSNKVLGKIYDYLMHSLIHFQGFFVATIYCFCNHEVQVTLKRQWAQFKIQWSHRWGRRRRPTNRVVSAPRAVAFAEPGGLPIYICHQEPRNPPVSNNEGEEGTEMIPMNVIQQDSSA
In short: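 Male Sprague–Dawley rat (250–350 g) brain membranes (~0.63 mg protein/tube) were shaken on ice for 30 min with 10 pM final [125I-Tyr22]sCT and competitor in 50 mM Tris-HCl pH 7.4 with 34 μM bacitracin. Tubes were centrifuged and the pellets washed, SDS-solubilized and scintillation counted. Nonspecific binding was taken with 1 μM sCT. IC50 came from probit analysis, and relative affinity set sCT = 100%.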

[2] = target: T2, Calcitonin receptor (Homo sapiens) (UniProt P30988)
T2 sequence (whole entry): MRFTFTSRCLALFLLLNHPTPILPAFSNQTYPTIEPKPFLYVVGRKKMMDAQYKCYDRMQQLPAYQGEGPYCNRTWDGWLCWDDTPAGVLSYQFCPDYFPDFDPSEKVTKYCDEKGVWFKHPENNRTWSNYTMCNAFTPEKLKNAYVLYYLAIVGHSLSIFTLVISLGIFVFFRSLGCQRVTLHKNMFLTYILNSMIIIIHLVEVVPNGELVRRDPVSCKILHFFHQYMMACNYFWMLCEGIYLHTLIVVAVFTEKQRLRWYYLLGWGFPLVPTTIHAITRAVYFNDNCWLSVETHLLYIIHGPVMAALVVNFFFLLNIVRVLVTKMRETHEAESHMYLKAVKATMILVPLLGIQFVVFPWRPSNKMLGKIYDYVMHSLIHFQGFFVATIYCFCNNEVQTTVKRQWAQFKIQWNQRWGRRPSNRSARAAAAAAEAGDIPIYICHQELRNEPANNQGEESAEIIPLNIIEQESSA

For `CCCC[C@H](NC(=O)[C@H](Cc1c[nH]cn1)NC(=O)[C@H](CC(C)C)NC(=O)[C@H](CCCCN)NC(=O)[C@H](CC(N)=O)NC(=O)[C@H](CC(C)C)NC(=O)[C@H](CCC(=O)O)NC(=O)[C@H](CCC(N)=O)NC(=O)[C@H](CO)NC(=O)[C@H](CC(C)C)NC(=O)[C@H](CCCCN)NC(=O)CNC(=O)[C@H](CC(C)C)NC(=O)[C@@H](NC(=O)[C@H](CS)NC(=O)[C@@H](NC(=O)[C@H](CO)NC(=O)[C@H](CC(C)C)NC(=O)[C@H](CC(N)=O)NC(=O)[C@H](CO)NC(=O)[C@@H](N)CS)[C@@H](C)O)C(C)C)C(=O)N[C@@H](Cc1ccc(O)cc1)C(=O)N1CCC[C@@H]1C(=O)N[C@@H](CCCN=C(N)N)C(=O)N[C@H](C(=O)N[C@@H](CC(N)=O)C(=O)N[C@H](C(=O)NCC(=O)N[C@@H](CO)C(=O)NCC(=O)N[C@H](C(=O)N1CCC[C@@H]1C(N)=O)[C@@H](C)O)[C@@H](C)O)[C@@H](C)O`, the Relative affinity [1] was 92 and the ED50 [2] was 46 pM.
`CC(C)C[C@H](NC(=O)[C@H](CCCCN)NC(=O)CNC(=O)[C@H](CC(C)C)NC(=O)[C@@H](NC(=O)[C@H](CS)NC(=O)[C@@H](NC(=O)[C@H](CO)NC(=O)[C@H](CC(C)C)NC(=O)[C@H](CC(N)=O)NC(=O)[C@H](CO)NC(=O)[C@@H](N)CS)[C@@H](C)O)C(C)C)C(=O)N[C@@H](CO)C(=O)N[C@@H](CCC(N)=O)C(=O)N[C@@H](CCC(=O)O)C(=O)N[C@@H](CC(C)C)C(=O)N[C@H]1CC(=O)NCCCC[C@@H](C(=O)N[C@@H](Cc2ccc(O)cc2)C(=O)N2CCC[C@@H]2C(=O)N[C@@H](CCCN=C(N)N)C(=O)N[C@H](C(=O)N[C@@H](CC(N)=O)C(=O)N[C@H](C(=O)NCC(=O)N[C@@H](CO)C(=O)NCC(=O)N[C@H](C(=O)N2CCC[C@@H]2C(N)=O)[C@@H](C)O)[C@@H](C)O)[C@@H](C)O)NC(=O)[C@H](Cc2cn(N)cn2)NC(=O)[C@H](CC(C)C)NC(=O)[C@H](CCCCN)NC1=O` was tested, and the Relative affinity [1] was 210 and the ED50 [2] was 75 pM.
Compound `CC[C@H](C)[C@H](NC(=O)[C@H](C)NC(=O)[C@@H](NC(=O)[C@H](CCC(N)=O)NC(=O)[C@H]1CCCN1C(=O)[C@H](Cc1ccccc1)NC(=O)[C@@H](N[C@@H](Cc1c[nH]cn1)C(=O)NC(CCCCN)C(=O)[C@@H]1CCCN1C(=O)[C@H](CC(N)=O)NC(=O)[C@H](Cc1ccccc1)NC(=O)[C@H](CC(=O)O)NC(=O)[C@H](CCC(N)=O)NC(=O)[C@@H](NC(=O)[C@H](Cc1ccc(O)cc1)NC(=O)[C@@H](NC(=O)CNC(=O)[C@H](CC(C)C)NC(=O)[C@H](CCSC)NC(=O)[C@H](CS)NC(=O)[C@@H](NC(=O)[C@H](CO)NC(=O)[C@H](CC(C)C)NC(=O)[C@H](CC(N)=O)NC(=O)CNC(=O)[C@@H](N)CS)[C@@H](C)O)[C@@H](C)O)[C@@H](C)O)[C@@H](C)O)[C@@H](C)O)C(=O)NCC(=O)N[C@H](C(=O)NCC(=O)N[C@@H](C)C(=O)N1CCC[C@@H]1C(N)=O)C(C)C` (stereo partly drawn) has a Relative affinity [1] of less than 0.0075 and an ED50 [2] of 104000 pM.
For `CC[C@H](C)[C@H](NC(=O)[C@H](C)NC(=O)[C@@H](NC(=O)[C@H](CCC(N)=O)NC(=O)[C@H]1CCCN1C(=O)[C@H](Cc1ccccc1)NC(=O)[C@@H](NC(Cc1c[nH]cn1)C(=O)N[C@@H](Cc1ccccc1)C(=O)[C@H](CCCCN)NC(=O)[C@H](CC(N)=O)NC(=O)[C@H](Cc1ccccc1)NC(=O)[C@H](CC(=O)O)NC(=O)[C@H](CCC(N)=O)NC(=O)[C@@H](NC(=O)[C@H](Cc1ccc(O)cc1)NC(=O)[C@@H](NC(=O)CNC(=O)[C@H](CC(C)C)NC(=O)[C@H](CCSC)NC(=O)[C@H](CS)NC(=O)[C@@H](NC(=O)[C@H](CO)NC(=O)[C@H](CC(C)C)NC(=O)[C@H](CC(N)=O)NC(=O)CNC(=O)[C@@H](N)CS)[C@@H](C)O)[C@@H](C)O)[C@@H](C)O)[C@@H](C)O)[C@@H](C)O)C(=O)NCC(=O)N[C@H](C(=O)NCC(=O)N[C@@H](C)C(=O)N1CCC[C@@H]1C(N)=O)C(C)C` (stereo partly drawn), the Relative affinity [1] was 0.015 and the ED50 [2] was 600 pM.
